Measurements published in ChEMBL document CHEMBL4513216, “Probing the Open Global Health Chemical Diversity Library for Multistage-Active Starting Points for Next-Generation Antimalarials” (ACS Infect Dis, 2020).

Test: Toxicity liver stage against HepG2, at 10uM
Format: cell-based
Design: test concentration 10 uM, cell line HepG2-A16-CD81EGFP
Conditions: human, HepG2-A16-CD81EGFP cells; read-out: INHIBITION
Procedure, shortened: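 Uninfected HepG2-A16-CD81EGFP cells, 3 × 10^3 per well, 1536-well, plated on prespotted compound at 10 μM final, parasite-free screening media added to match infected plates; puromycin 10 μM positive, DMSO 0.5% negative; run in parallel with 48 h PbLuc assay at 37 °C, 5% CO2; viability by CellTiter-Glo luminescence, normalized to controls.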

Row | SMILES | cytotoxicity at 10 µM
1 | CSc1c[nH]nc1NS(=O)(=O)c1cc(F)ccc1Cl | -7.23%
2 | Cc1cc(C)n(CC2CCCN2Cc2cscn2)n1 (stereo not given) | -7.65%
3 | CC(CN1CC[C@@H]2CCCC[C@@H]2C1)n1cnc2ccccc21 (stereo not given in full) | 7.16%
4 | COc1ccc(CN2CC[C@H](c3nnc(-c4ccco4)o3)C2)cc1 | 0.0623%
5 | CN(Cc1nnc(C2CC2)o1)Cc1ccccc1-c1ccccc1 | 4.59%
6 | Fc1cccc2[nH]c(CN3CCn4c(nnc4C4CC4)C3)nc12 | -5.07%
7 | CCc1ccc(C(=O)O)cc1S(=O)(=O)Nc1c(C)ccn(C)c1=O | 4.28%
8 | CC(=O)N(CCC(=O)NC1(C#N)CCC1)Cc1ccccc1 | 12.6%
9 | Cc1ccc(S(=O)(=O)Cc2nnc(C)n2C)cc1 | -2.92%
10 | COCc1nc(CN2CC(=O)N(C)c3ccccc3C2=O)no1 | -6.03%
11 | Cc1cc(C[S+]([O-])CC(=O)NCc2cccs2)no1 (stereo not given) | -12.3%
12 | CN(C)c1nc2c(c(=O)[nH]1)CCN(C(=O)c1cccc3nccnc13)C2 | -10.7%
13 | COC(CNC(=O)c1cn(C)nn1)c1ccccc1C (stereo not given) | -14.5%
14 | Cc1nnc(-c2cccc(C#N)c2)n1C1CCN(C(C)C)C1=O (stereo not given) | -2.4%
15 | CC(C)c1nc2c(n1C)CCN(CCS(=O)(=O)c1ccccc1)C2 | 5.11%
16 | Cc1cc(C)c2[nH]c(C(=O)NCCN3CCNC3=O)c(C)c2c1 | 2.49%
17 | CN(Cc1cnn(C)c1)CC(O)c1ccc2c(c1)OCO2 (stereo not given) | -9.98%
18 | CCCc1nc(C)cc(N2CCC3(CCC(=O)N(CCOC)C3)CC2)n1 | 9.51%
19 | Cc1ccc(CC(=O)N2CCCC(n3ccnc3C(C)C)C2)cn1 (stereo not given) | -5.11%
20 | COCc1noc(CN2C[C@H](NS(C)(=O)=O)[C@@H](C3CC3)C2)n1 | 1.67%
21 | CC(C)CN1CCN(Cc2nc3c(s2)CCCC3)[C@H]2CS(=O)(=O)C[C@H]21 | 8.19%
22 | Cc1cc(C)cc(C(=O)N2CCCN(CC(N)=O)CC2)c1 | -5.65%

Row | SMILES | cytotoxicity at 10 µM
23 | O=C(c1ccc(N2CCOCC2)cc1)N1CCCC(n2ccnc2)C1 (stereo not given) | -6.78%
24 | COC1CN(C(=O)COC(C)=O)CCC(=O)N(C)c2ccccc21 (stereo not given) | -3.03%
25 | CC(C)Sc1nnc(CCNC(=O)OC(C)(C)C)o1 | 14.3%
26 | COCC(=O)N1CCC2(CC1)CN(S(C)(=O)=O)Cc1ccccc1O2 | 7.3%
27 | Cc1nc(CN(C)C2CCN(CCCOc3ccc(F)cc3)C2)no1 (stereo not given) | -8.27%
28 | Cc1cccc(C(=O)NC(CN2CCCC2=O)c2ccccc2)n1 (stereo not given) | -9.16%
29 | CCn1ncc2[nH]c(-c3cc4c(cc3OC)OCO4)nc21 | -2.99%
30 | COc1cccc2c1OCC(NCCCOc1cccnc1)C2 (stereo not given) | 1.52%
31 | CCOc1ccc(CNCC(O)c2ccccc2)cc1Cl (stereo not given) | -3.4%
32 | Cc1nnc(C2CCN(C(=O)c3ccsc3)CC2)s1 | 10.5%
33 | O=C(Nc1ccccc1)N1CCn2nnc(COc3cccnc3)c2C1 | -2.03%
34 | COc1ccc(NC2(C(=O)N3CCCn4cncc4C3)CCCC2)cc1 | 10.2%
35 | Cc1cc(C[C@@H]2COC[C@@H]2NC(=O)CN2CCCCCC2)on1 | 1.29%
36 | CCOc1ccc(CC(=O)N2CCN(c3nccn3C)CC2)cc1 | 6.85%
37 | COc1cccc(Nc2nc(C3CCNCC3)c3ccccn23)c1 | -2.67%
38 | Cc1noc(C(C)N2CCN(Cc3noc(C4CC4)n3)CC2)n1 (stereo not given) | 0.973%
39 | Cc1cnc2c(c1NCc1ccc(F)cc1)c(=O)n(C)c(=O)n2C | -7.36%
40 | CNc1ncc(C(=O)N[C@H]2CN(CCCSC)C[C@@H]2C2CC2)cn1 | 1.33%
41 | CC1c2ncc(CNC(=O)C3CC3)n2CCN1CC1CCC1 (stereo not given) | -3.15%
42 | CC(C(=O)NCc1ccc(N2CCNC(=O)C2)cc1)n1cncn1 (stereo not given) | -9.21%
43 | CCNC(=O)CNS(=O)(=O)c1cc(Br)ccc1F | -55.4%
44 | CCc1nc(C2CCCN(C(=O)c3ccc(OC(C)C)nc3)C2)no1 (stereo not given) | 3.25%

Row | SMILES | cytotoxicity at 10 µM
45 | Cn1ccnc1C(=O)NCc1cc(=O)n2c(n1)CN(CC1CC1)CCC2 | 13.8%
46 | CC(=O)N1CCC2(CCN(C(=O)c3ccc(C)c(C(F)(F)F)c3)CC2)C1 | 3.73%
47 | COc1ccccc1CN(C)C(=O)c1cc(CN2CCC(O)CC2)on1 | -26.7%
48 | c1cnc(NCc2cncc3c2CCN(CC2CC2)C3)nc1 | -101%
49 | Cc1ccsc1C(O)CNC(=O)Cc1ccc(S(=O)(=O)C(C)C)cc1 (stereo not given) | -1.21%
50 | Cn1cnc2c(N3CCCC3)nc(C3CCNCC3)cc21 | -9.74%
51 | CN(CCC(=O)N1CCc2sccc2C1)Cc1ccc2c(c1)OCCO2 | -14.8%
52 | O=C(NC1CCN(c2ncccc2F)C1)c1cccc(-n2ccnc2)c1 (stereo not given) | 9.49%
53 | Cc1nnc2n1CCN(C(=O)c1ccc(Cn3cccc3)cc1)C2 | -2.4%
54 | CNc1cc(C)nc(-c2cc(NC3CCNCC3)nc3[nH]ccc23)n1 | -2.98%
55 | CCc1cnc(CN(C)C2CCN(CCS(C)(=O)=O)C2)o1 (stereo not given) | -3.94%
56 | CN(CC(=O)N1CCCC1c1noc(C2CC2)n1)Cc1ccccc1 (stereo not given) | -5.09%
57 | NC(=O)[C@@H]1Cc2ccccc2CN1S(=O)(=O)N1CCCCCC1 | 15.6%
58 | CN(Cc1ccncc1)C(=O)[C@H]1CSCN1C(=O)OC(C)(C)C | -9.65%
59 | CN(C)C(=O)c1cncnc1-c1ccc(CNC(=O)C2CC2)cc1 | 2.33%
60 | CC(NC(=O)c1nc(=O)[nH][nH]1)c1ccc(OCC2CC2)c(F)c1 (stereo not given) | -5.75%
61 | CS(=O)(=O)CCNCc1ccc(OCc2ccncc2)cc1 | -134%
62 | Cn1cc(C2SCC(=O)Nc3c2cnn3C(C)(C)C)cn1 (stereo not given) | -6.24%
63 | CC(C)Oc1ncnc2c1CCN(Cc1cccs1)CC2 | -0.935%
64 | O=C(O)c1csc(S(=O)(=O)N2CCN(Cc3ccc(Cl)cc3)CC2)c1 | 4%
65 | Cn1cncc1C(=O)N1C[C@@H]2CCN(c3cnccn3)C[C@@H]2C1 | -96.6%
66 | NC(=O)COc1ccc(CNCc2ccc(F)cc2)cc1 | -2.05%

Row | SMILES | cytotoxicity at 10 µM
67 | Cc1nc(CN2C[C@@H](CN3CCOCC3)[C@@H](CO)C2)c2ccccn12 | 0.363%
68 | Cc1c(CNC(=O)Nc2cccc3c2CCN3C)cnn1C | -1.02%
69 | COc1cccc(CCC(=O)N2CCCC(c3nncn3C)C2)c1 (stereo not given) | -20.1%
70 | O=C(c1cc(F)ccc1F)C1CCN(C(=O)c2cnccn2)CC1 | -27.2%
71 | O=C([C@H]1CCCN1)N1CC2(CCNCC2)c2cc(Cl)ccc21 | 0.286%
72 | O=C(NCc1cccnc1)c1nc2c(s1)CCCN2C(=O)C1CC1 | -93%
73 | Cc1nccc(NCc2cc3n(n2)CCCN(S(C)(=O)=O)C3)n1 | 2.35%
74 | Cc1oncc1C(=O)N1CC[C@H]2[C@H](C[C@@H](CN3CCCC3)N2C)C1 | 0.286%
75 | CCn1ccnc1CN1CCCN(C(=O)Cc2ccc(C)s2)CC1 | -19%
76 | COCC1CN(C(=O)c2cccn2C)Cc2cnn(C)c21 (stereo not given) | 7.43%
77 | Cn1nccc1NC(=O)CN1CCc2sccc2C1 | 1.09%
78 | CCCC(=O)N(Cc1ccncc1)C(C)CC (stereo not given) | 9.66%
79 | COCCN1CCc2cc(C(=O)NCC3CC3)c(NC(C)C)nc2CC1 | 73.6%
80 | NC(=O)CN1CC(c2nc(C3CC3)no2)C1 | 5.62%
81 | CCCN(C)CCC(=O)N1CCCC1Cn1cccn1 (stereo not given) | -16.9%
82 | Cc1ccc2nc(C3CCN(CC4CC4)CC3)nn2c1 | 0.806%
83 | Cc1nc(CC2CCN(Cc3ccc(CCC(C)(C)O)cc3)CC2)no1 | -0.94%
84 | O=C(OCc1cccs1)c1cccc(C(=O)N2CCCC2)n1 | -1.11%
85 | CC(=O)N1CCCC(c2cccc(-n3ccnc3)n2)C1 (stereo not given) | -9.08%
86 | CC(C)(N)c1cn([C@@H]2c3ccccc3C3(CCNCC3)[C@H]2O)nn1 | -4.67%
87 | COCCCN1CC2(CCCCN2C(C)=O)CC1=O (stereo not given) | 16.3%
88 | Nc1ncc(-c2csc(NC(=O)C[C@H]3COCCN3)n2)cn1 | -2.83%

Row | SMILES | cytotoxicity at 10 µM
89 | Cc1occc1C(=O)Nc1cnn(CCN2CCOCC2)c1 | -10%
90 | Cc1ccc(S(=O)(=O)N2CCC(Oc3cccnn3)CC2)c(C)c1 | 3.47%
91 | CS(=O)(=O)N1CCC(C(=O)NC(Cc2ccsc2)c2ccccn2)CC1 (stereo not given) | -2.91%
92 | O=C1CC(c2ccc(C(F)(F)F)cc2)c2c(n3ccsc3nc2=O)N1 (stereo not given) | -1.4%
93 | O=C(Nc1nncs1)N1CCC(c2ccc(O)cc2)CC1 | -7.55%
94 | Cc1noc(C2CCCN(C(=O)c3cc(Cl)c(Cl)n3C)C2)n1 (stereo not given) | 13.6%
95 | CCN1CCC(N2CCC(c3nc(C)cc(C)n3)C2)CC1 (stereo not given) | 5.15%
96 | CCn1cc(CN2CCCN(C(=O)CCCn3cncn3)CC2)cn1 | -12.5%
97 | O=C(NCCc1ccccn1)c1n[nH]c2c1CCC2 | -3.81%
98 | O=C(NCc1nc(C2CC2)no1)N1CCOC(c2cccc(F)c2)C1 (stereo not given) | -44.6%
99 | Fc1ccccc1CC1CCN(Cc2ccccn2)CC1 | 2.25%
100 | Cc1cc(CN2CC[C@H]3C(=O)N(c4ccccc4)CCO[C@H]3C2)no1 | -5.59%
101 | CN1[C@@H](C(=O)NCC2CC2)C[C@@H]2CN(Cc3ccsc3)C[C@@H]21 | -4.04%
102 | O=C(c1ccoc1)N1CCO[C@]2(CCC[C@@H]2COCc2ccncc2)C1 | 0.341%
103 | O=C(CCNc1ncccn1)NCc1cccc(OC(F)F)c1 | -1.75%
104 | Cc1cccc(CN2CCOCC3(CCN(C4CCOCC4)C3)C2)n1 (stereo not given) | -0.124%
105 | CC(CN1CCOCC1)NC(=O)c1cc(Cl)c2c(c1)OCCO2 (stereo not given) | -1.4%
106 | CS(=O)(=O)NCCCNC(=O)c1cnc(-c2ccsc2)s1 | -13.7%
107 | NC(=O)c1ccc(CN2CCCC(N3CCCC3)C2)cc1 (stereo not given) | -3.63%
108 | CCc1nnc(CNC2CCN(c3ncnc4c(C)csc34)CC2)s1 | 10.5%
109 | O=C1CCC(=O)N1c1nn(Cc2ccc(F)cc2)cc1Cl | -13.2%
110 | CCOCCNC(=O)c1ccc(OC)cc1I | 6.53%
